Sampled rows, rich in hits. Any-hit rate of the full collection: about 1.4%.
APJ antagonist: antagonists of human apelin receptor APJ, primary screen, CHO-K1 cells, beta-arrestin complementation, luminescence. actives 0.32% (n = 330,000). AID 2521, 2010. inhibition, % at 20 µM. P35414;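 active means inhibition above about 40% at 20 µM, limit read from the data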;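 further: cells challenged with 10 nM apelin-13 agonist together with compound; plate controls were apelin-13 plus DMSO wells for no effect and DMSO wells lacking apelin-13 for full effect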
CXCR6 inh: CXCR6 receptor inhibitors, primary screen, cell-based, beta-arrestin, luminescence, CHO-K1 PathHunter, 1536-well; C-X-C chemokine receptor type 6 (Homo sapiens), O00574; inhibition, % at 20 µM; actives 0.36% (n = 360,000); AID 602244, 2012; in the data active means inhibition above about 34%, passing the limit was not always enough;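 further: antagonist mode with CXCL16 agonist at 10 nM final; 0% = 10 nM CXCL16 with DMSO and 100% = unstimulated wells without agonist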
Target sequence (O00574 whole entry, looked up): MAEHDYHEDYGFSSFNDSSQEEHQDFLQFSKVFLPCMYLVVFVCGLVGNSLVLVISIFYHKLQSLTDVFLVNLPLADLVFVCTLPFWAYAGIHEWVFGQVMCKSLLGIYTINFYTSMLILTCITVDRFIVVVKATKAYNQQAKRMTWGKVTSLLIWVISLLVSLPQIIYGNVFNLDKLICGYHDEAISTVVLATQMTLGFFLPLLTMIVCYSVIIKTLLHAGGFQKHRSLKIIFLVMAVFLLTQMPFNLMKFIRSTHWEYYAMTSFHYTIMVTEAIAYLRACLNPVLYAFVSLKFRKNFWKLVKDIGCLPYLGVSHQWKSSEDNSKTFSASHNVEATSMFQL
CCR6 antag: CCR6 receptor antagonists, primary screen, cell-based, CHO-K1, luminescence, beta-arrestin, uHTS; AID 493098, 2011; inhibition, % at 20 µM; C-C chemokine receptor type 6 (Homo sapiens), P51684; actives 0.49% (n = 340,000); CHO-K1 CCR6 PathHunter beta-arrestin, CCL20-stimulated;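 active means compounds whose inhibition of the agonist-driven luminescence signal at 20 µM reaches about 50%, limit read from the data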;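 further: cells stimulated with CCL20 at 14 nM final; plate controls were DMSO with CCL20 for no effect and DMSO without agonist for full effect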
A3A deaminase: APOBEC3A ssDNA deaminase inhibitors, primary screen, selectivity assay for APOBEC3G inhibitor project, biochemical, FAM/TAMRA oligo cleavage fluorescence; recombinant A3A, FAM/TAMRA ssDNA deamination fluorescence; actives 0.41% (n = 330,000); inhibition, % at 20 µM; DNA dC->dU-editing enzyme APOBEC-3A (Homo sapiens), P31941;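 active means at least 40% inhibition at 20 µM here, with at most 30% in a related deaminase screen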;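 further: plate controls were A3A with DMSO for no effect and wells lacking A3A enzyme for full effect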
APOBEC3G inh: APOBEC3G DNA deaminase inhibitors, primary screen, biochemical, fluorescence, single-stranded DNA substrate, uHTS | recombinant A3G, ssDNA deamination FAM/TAMRA fluorescence | inhibition, % at 20 µM | actives 0.28% (n = 330,000);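 active means inhibition of at least 40% at 20 µM, with no more than 30% in the related APOBEC3A deaminase screen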;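 further: plate controls were DMSO wells with A3G for no effect and wells lacking A3G enzyme for full effect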
APJ agonist: agonists of human apelin receptor APJ, primary screen, CHO-K1 cells, PathHunter beta-arrestin, luminescence; P35414; 0% DMSO wells, 100% apelin; activation, % at 20 µM; actives 0.11% (n = 330,000);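 active means activation more than six SD over the plate average, tested at 20 µM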;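 further: 0% = DMSO alone and 100% = apelin-13 at 10 nM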
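Incubation: overnight seeding, 90 min compound at 25 °C, 1 h detection; test system: PathHunter CHO-K1 APJ (AGTRL-1) beta-arrestin reporter cells; amount: 1000 cells/well; doses: one dose, 20 µM compound, 1% DMSO; measured by: beta-gal luminescence; measure: agonist-driven arrestin binding to APJ; benchmarks: negative DMSO alone, positive Apelin-13 at 10 nM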
CXCR6 confirm: CXCR6 receptor antagonists, confirmation, cell-based, single concentration, beta-arrestin, luminescence; CHO-K1 CXCR6 PathHunter beta-arrestin; inhibition, % at 20 µM; shares compounds with CXCR6 inh; AID 602409, 2012; actives 65% (n = 700);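 active means mean inhibition over four retests above 40%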;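 further: receptor stimulated with 10 nM CXCL16 agonist; beta-galactosidase fragment complementation upon beta-arrestin recruitment to receptor; plate controls were CXCL16 plus DMSO for no effect and DMSO without CXCL16 for full effect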
* hit, by the source's call; . = no result shown.

SMILES	APJ antagonist	CXCR6 inh	CCR6 antag	A3A deaminase	APOBEC3G inh	APJ agonist	CXCR6 confirm
COC(=O)c1cc([N+](=O)[O-])c(-n2cncn2)c([N+](=O)[O-])c1	.	79*	97*	.	.	.	96*
CCCN(Cc1cc2cc(C)ccc2[nH]c1=O)C(=O)c1cccc([N+](=O)[O-])c1	3	-3	-7	3	0	-1	.
CCOC(=O)C(C)(C)Sc1ncnc2nc[nH]c12	-7	-1	-16	1	-8	-4	.
CC(C)C[C@@H]1Cc2[nH][nH]c(=O)c2[C@H](C)O1	.	-2	.	.	.	.	.
C=C1C(=O)c2sccc2C(c2ccc(OC)c(OC)c2)C1COC(C)=O (stereo unspecified)	.	94*	92*	.	.	.	97*
O=C1CN(C(=O)c2ccc(Cl)c(S(=O)(=O)N3CCc4ccccc43)c2)c2ccccc2N1	-8	8	14	7	-4	-2	.
C[C@H]1CN([C@@H](C)CO)C(=O)CCCn2nncc2CO[C@@H]1CN(C)Cc1ccccc1C(F)(F)F	.	39*	.	.	.	.	1
Cc1ccccc1CS(=O)(=O)c1nnc([C@H](Cc2ccccc2)NC(=O)OC(C)(C)C)o1	24	64*	89*	-2	-5	-4	58*
C=CCNc1sc(C(=O)c2ccc(C)cc2)c(N)c1C#N	15	55*	0	-5	-7	0	16
O=[N+]([O-])c1cccc(N=Cc2sc3ccccc3c2O)c1	-17	.	.	-5	-4	1	.
C=CC[C@H](CC(=O)N(CCO)Cc1ccccc1)C(=O)NC[C@H](OC(=O)[C@@H](CC=C)Cc1ccc(F)cc1)c1ccccc1	13	48*	24	-3	-8	-2	19
Fc1ccc(Sc2nc(-c3ccccc3)nnc2C(F)(F)F)cc1	34	45*	50*	-1	-2	-6	63*
COC(=O)c1ccc(CN2C(=O)NC3(CCCc4ccccc43)C2=O)o1 (stereo unspecified)	5	46*	31	-5	-10	-1	-5
N=C1SCC(=O)N1c1ncc(Cc2ccccc2Cl)s1	.	51*	.	.	.	.	58*
CC(Oc1ccccc1)C(=O)N=C1SC2CS(=O)(=O)CC2N1Cc1ccccc1 (stereo unspecified)	7	1	11	1	4	0	.
CC(=O)c1ccc(OCC(O)CN2CCN(S(=O)(=O)c3c(C)c(C)cc(C)c3C)CC2)cc1 (stereo unspecified)	-5	-6	9	1	-6	1	.
CN(Cc1ccccc1)C(=O)c1ncn(Cc2ccccc2)c1C(=O)N(C)Cc1ccccc1	0	-1	14	1	-2	-3	.
C[N+]1=C(/C=C/Nc2ccccc2Cl)C(C)(C)c2ccccc21	-7	-8	23	9	-8	1	.
O=C(Nc1ccc(-c2nc3ccccc3o2)c(O)c1)c1cc(-n2cnnc2)ccc1Cl	-23	-11	8	0	-3	3	.
CCc1nnc(NC(=O)c2cc(-c3ccncc3)nc3ccccc23)s1	-13	47*	-3	5	0	-1	29
CCCCn1nnnc1C(c1cc2ccccc2o1)N1CCN(CC(=O)N2CCCC2)CC1 (stereo unspecified)	.	-6	.	.	.	.	.
COCC1CCCCN1C(=O)c1ccc2oc(CCc3ccccc3)nc2c1 (stereo unspecified)	2	37*	3	-4	-11	-4	22
CC1(C)C[C@H]2C3=CCC4[C@@]5(C)CC[C@H](O)[C@@](C)(CO)C5CC[C@@]4(C)[C@]3(C)C[C@@H](O)[C@@]2(CO)[C@@H](O)[C@@H]1O (stereo partly specified)	19	0	-2	-6	-8	-1	.
COC(=O)[C@]12CCCCC=C1N(Cc1cccc3ccccc13)C(=O)[C@H](CC(=O)NCc1cccs1)C2	.	-1	.	.	.	.	.

Source: PubChem BioAssay
